Laboratory results published in ChEMBL document CHEMBL1926614, “Substituted thiazoles V. synthesis and antitumor activity of novel thiazolo[2,3-b]quinazoline and pyrido[4,3-d]thiazolo[3,2-a]pyrimidine analogues” (2012).

Tests used:
Type in all cases: functional
UACC-257 = assay: Growth inhibition of human UACC257 cells at 10 uM after 48 hrs by coulter counting; settings: UACC-257, 48 h, read-out: GI
In short: (§1)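 Single-dose screen in the NCI 60 human tumor cell line panel (nine subpanels). Compounds dissolved in DMSO and diluted in phosphate buffered saline, keeping final DMSO below 1%. Added in duplicate wells to cells at 6 × 10⁴ cells/ml. Controls held PBS and DMSO at matching dilutions. Incubated at 37 °C, humidified, 5% CO₂. Reported as percent growth of treated cells.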

UACC-62 = assay: Growth inhibition of human UACC62 cells at 10 uM after 48 hrs by coulter counting; settings: UACC-62, 48 h, read-out: GI; in short: as §1
CCRF-CEM = assay: Growth inhibition of human CCRF-CEM cells at 10 uM after 48 hrs by coulter counting; settings: read-out: GI
In short: (§2)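 Single-dose primary screen across the full NCI 60-cell-line panel. Stocks were made in DMSO and diluted in PBS to a final DMSO below 1%. Cultures at 6 × 10⁴ cells/ml were run in duplicate wells alongside PBS/DMSO vehicle controls at 37 °C in humidified 5% CO₂. Data were expressed as percent growth of treated cells.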

HL-60(TB) = assay: Growth inhibition of human HL-60(TB) cells at 10 uM after 48 hrs by coulter counting; settings: HL-60, 48 h, read-out: GI
In short: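 Test compound was dissolved in DMSO and diluted in phosphate-buffered saline to a final DMSO level below 1%. Dilutions were plated in duplicate with cell culture at 6 × 10⁴ cells/ml. Vehicle controls held PBS and DMSO at matching dilutions. Incubation was at 37 °C, humidified, under 5% CO₂. Data were reported as percent growth of treated cells.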

K562 = assay: Growth inhibition of human K562 cells at 10 uM after 48 hrs by coulter counting; settings: K562, 48 h, read-out: GI; in short: as §2
MOLT-4 = assay: Growth inhibition of human MOLT4 cells at 10 uM after 48 hrs by coulter counting; settings: MOLT-4, 48 h, read-out: GI; in short: as §2
RPMI-8226 = assay: Growth inhibition of human RPMI8226 cells at 10 uM after 48 hrs by coulter counting; settings: RPMI-8226, 48 h, read-out: GI; in short: as §2
A549 = assay: Growth inhibition of human A549 cells at 10 uM after 48 hrs by coulter counting; settings: A549, 48 h, read-out: GI; in short: as §2
EKVX = assay: Growth inhibition of human EKVX cells at 10 uM after 48 hrs by coulter counting; settings: read-out: GI; in short: as §2
NCI-H226 = assay: Growth inhibition of human NCI-H226 cells at 10 uM after 48 hrs by coulter counting; settings: NCI-H226, 48 h, read-out: GI; in short: as §2
NCI-H23 = assay: Growth inhibition of human NCI-H23 cells at 10 uM after 48 hrs by coulter counting; settings: NCI-H23, 48 h, read-out: GI; in short: as §2
[1] = Growth inhibition of human NCI-322M cells at 10 uM after 48 hrs by coulter counting; settings: read-out: GI; in short: as §2
NCI-H522 = assay: Growth inhibition of human NCI-H522 cells at 10 uM after 48 hrs by coulter counting; settings: NCI-H522, 48 h, read-out: GI; in short: as §2
HCT-116 = assay: Growth inhibition of human HCT116 cells at 10 uM after 48 hrs by coulter counting; settings: HCT-116, 48 h, read-out: GI; in short: as §2
HCC 2998 = assay: Growth inhibition of human HCC2998 cells at 10 uM after 48 hrs by coulter counting; settings: HCC 2998, 48 h, read-out: GI; in short: as §2
HT-29 = assay: Growth inhibition of human HT-29 cells at 10 uM after 48 hrs by coulter counting; settings: HT-29, 48 h, read-out: GI; in short: as §2
KM12 = assay: Growth inhibition of human KM12 cells at 10 uM after 48 hrs by coulter counting; settings: KM12, 48 h, read-out: GI; in short: as §2
SF-268 = assay: Growth inhibition of human SF268 cells at 10 uM after 48 hrs by coulter counting; settings: SF-268, 48 h, read-out: GI; in short: as §2
SF-295 = assay: Growth inhibition of human SF295 cells at 10 uM after 48 hrs by coulter counting; settings: SF-295, 48 h, read-out: GI; in short: as §2
SNB-19 = assay: Growth inhibition of human SNB19 cells at 10 uM after 48 hrs by coulter counting; settings: SNB-19, 48 h, read-out: GI; in short: as §2
SNB-75 = assay: Growth inhibition of human SNB75 cells at 10 uM after 48 hrs by coulter counting; settings: SNB-75, 48 h, read-out: GI; in short: as §2
U-251 = assay: Growth inhibition of human U251 cells at 10 uM after 48 hrs by coulter counting; settings: U-251, 48 h, read-out: GI; in short: as §1
LOX IMVI = assay: Growth inhibition of human LOXIMVI cells at 10 uM after 48 hrs by coulter counting; settings: read-out: GI; in short: as §2
M14 = assay: Growth inhibition of human M14 cells at 10 uM after 48 hrs by coulter counting; settings: M14, 48 h, read-out: GI; in short: as §2
MDA-MB-435 = assay: Growth inhibition of human MDA-MB-435 cells at 10 uM after 48 hrs by coulter counting; settings: MDA-MB-435, 48 h, read-out: GI; in short: as §2
SK-MEL-2 = assay: Growth inhibition of human SK-MEL-2 cells at 10 uM after 48 hrs by coulter counting; settings: SK-MEL-2, 48 h, read-out: GI; in short: as §2
SK-MEL-28 = assay: Growth inhibition of human SK-MEL-28 cells at 10 uM after 48 hrs by coulter counting; settings: SK-MEL-28, 48 h, read-out: GI; in short: as §2
SK-MEL-5 = assay: Growth inhibition of human SK-MEL-5 cells at 10 uM after 48 hrs by coulter counting; settings: SK-MEL-5, 48 h, read-out: GI; in short: as §2
IGROV-1 = assay: Growth inhibition of human IGROV1 cells at 10 uM after 48 hrs by coulter counting; settings: IGROV-1, 48 h, read-out: GI; in short: as §2
OVCAR-4 = assay: Growth inhibition of human OVCAR4 cells at 10 uM after 48 hrs by coulter counting; settings: OVCAR-4, 48 h, read-out: GI; in short: as §2
NCI/ADR-RES = assay: Growth inhibition of human NCI/ADR-RES cells at 10 uM after 48 hrs by coulter counting; settings: read-out: GI; in short: as §2
A498 = assay: Growth inhibition of human A498 cells at 10 uM after 48 hrs by coulter counting; settings: A498, 48 h, read-out: GI; in short: as §2
ACHN = assay: Growth inhibition of human ACHN cells at 10 uM after 48 hrs by coulter counting; settings: read-out: GI; in short: as §2
CAKI-1 = assay: Growth inhibition of human Caki1 cells at 10 uM after 48 hrs by coulter counting; settings: CAKI-1, 48 h, read-out: GI; in short: as §2
UO-31 = assay: Growth inhibition of human UO31 cells at 10 uM after 48 hrs by coulter counting; settings: UO-31, 48 h, read-out: GI; in short: as §1
DU-145 = assay: Growth inhibition of human DU145 cells at 10 uM after 48 hrs by coulter counting; settings: DU-145, 48 h, read-out: GI; in short: as §2
MCF7 = assay: Growth inhibition of human MCF7 cells at 10 uM after 48 hrs by coulter counting; settings: MCF7, 48 h, read-out: GI; in short: as §2
BT-549 = assay: Growth inhibition of human BT549 cells at 10 uM after 48 hrs by coulter counting; settings: BT-549, 48 h, read-out: GI; in short: as §2
T47D = assay: Growth inhibition of human T47D cells at 10 uM after 48 hrs by coulter counting; settings: read-out: GI; in short: as §1

COc1cc(/C=C2\CCCC3=C2N=C2SC=C(C)N2C3c2cc(OC)c(OC)c(OC)c2)cc(OC)c1OC (centres undefined)
inhibition of growth at 10 µM (UACC-257): > 10%
inhibition of growth at 10 µM (UACC-62): > 10%
inhibition of growth at 10 µM (CCRF-CEM): > 10%
inhibition of growth at 10 µM (HL-60(TB)): > 10%
inhibition of growth at 10 µM (K562): > 10%
inhibition of growth at 10 µM (MOLT-4): > 10%
inhibition of growth at 10 µM (RPMI-8226): > 10%
inhibition of growth at 10 µM (A549): > 10%
inhibition of growth at 10 µM (EKVX): > 10%
inhibition of growth at 10 µM (NCI-H226): > 10%
inhibition of growth at 10 µM (NCI-H23): > 10%
inhibition of growth at 10 µM [1]: > 10%
inhibition of growth at 10 µM (NCI-H522): > 10%
inhibition of growth at 10 µM (HCT-116): > 10%
inhibition of growth at 10 µM (HCC 2998): > 10%
inhibition of growth at 10 µM (HT-29): > 10%
inhibition of growth at 10 µM (KM12): > 10%
inhibition of growth at 10 µM (SF-268): > 10%
inhibition of growth at 10 µM (SF-295): > 10%
inhibition of growth at 10 µM (SNB-19): > 10%
inhibition of growth at 10 µM (SNB-75): > 10%
inhibition of growth at 10 µM (U-251): > 10%
inhibition of growth at 10 µM (LOX IMVI): > 10%
inhibition of growth at 10 µM (M14): > 10%
inhibition of growth at 10 µM (MDA-MB-435): > 10%
inhibition of growth at 10 µM (SK-MEL-2): > 10%
inhibition of growth at 10 µM (SK-MEL-28): > 10%
inhibition of growth at 10 µM (SK-MEL-5): > 10%
inhibition of growth at 10 µM (IGROV-1): > 10%
inhibition of growth at 10 µM (OVCAR-4): > 10%
inhibition of growth at 10 µM (NCI/ADR-RES): > 10%
inhibition of growth at 10 µM (A498): > 10%
inhibition of growth at 10 µM (ACHN): > 10%
inhibition of growth at 10 µM (CAKI-1): > 10%
inhibition of growth at 10 µM (UO-31): 20%
inhibition of growth at 10 µM (DU-145): > 10%
inhibition of growth at 10 µM (MCF7): > 10%
inhibition of growth at 10 µM (BT-549): > 10%
inhibition of growth at 10 µM (T47D): > 10%
